Test results taken from ChEMBL document CHEMBL1137816, “New polyhydroxylated pyrrolidine, piperidine, and pyrrolizidine alkaloids from Scilla sibirica” (J Nat Prod, 2002).
Activity calls are given as the source filed them. No cut-off for these calls is given here.

Tests used:
[1] = Inhibition of rice alpha-glucosidase assessed as D-glucose release after 10 mins by Glucose B-test; design: species or system Oryza sativa
Method in brief: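 Rice enzyme with maltose as substrate at the enzyme's optimum pH. Incubation with inhibitor ran 10 min at 37 °C. Released D-glucose determined colorimetrically with a glucose test kit.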

[2] = biological target: T1, Beta-galactosidase (Bos taurus, UniProt Q58D55); experiment: Inhibition of bovine liver beta-galactosidase assessed as p-nitrophenol release after 30 mins by spectrophotometry
T1 sequence (Q58D55 whole entry): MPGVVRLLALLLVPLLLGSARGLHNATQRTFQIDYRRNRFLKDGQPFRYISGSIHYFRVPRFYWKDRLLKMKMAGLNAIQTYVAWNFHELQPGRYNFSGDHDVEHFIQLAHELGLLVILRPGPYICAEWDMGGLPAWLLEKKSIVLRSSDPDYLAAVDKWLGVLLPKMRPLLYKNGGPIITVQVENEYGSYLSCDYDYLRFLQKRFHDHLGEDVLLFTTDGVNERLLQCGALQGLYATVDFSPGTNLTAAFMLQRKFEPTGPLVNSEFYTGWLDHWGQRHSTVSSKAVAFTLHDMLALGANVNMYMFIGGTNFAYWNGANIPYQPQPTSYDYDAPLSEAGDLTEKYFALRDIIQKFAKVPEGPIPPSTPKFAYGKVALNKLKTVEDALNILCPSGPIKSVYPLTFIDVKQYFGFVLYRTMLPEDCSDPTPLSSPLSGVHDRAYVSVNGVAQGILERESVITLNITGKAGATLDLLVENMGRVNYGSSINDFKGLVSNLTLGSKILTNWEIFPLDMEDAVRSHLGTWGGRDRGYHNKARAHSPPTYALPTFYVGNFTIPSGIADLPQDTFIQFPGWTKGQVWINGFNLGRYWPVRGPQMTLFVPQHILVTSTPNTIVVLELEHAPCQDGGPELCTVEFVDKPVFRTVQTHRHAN
Method in brief: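 Bovine liver enzyme at pH 6.8 with the appropriate p-nitrophenyl glycoside. Incubated with inhibitor 30 min at 37 °C, quenched with 400 mM Na2CO3, and released p-nitrophenol read at 400 nm.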

[3] = Inhibition of Penicillium decumbens alpha-L-rhamnosidase assessed as p-nitrophenol release after 30 mins by spectrophotometry
Method in brief: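 Penicillium decumbens enzyme assayed at pH 4.5 with the appropriate p-nitrophenyl glycoside. Substrate, diluted enzyme and inhibitor were incubated 30 min at 37 °C, then stopped with 400 mM Na2CO3. Released p-nitrophenol was read at 400 nm.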

[4] = biological target: T2, Beta-mannosidase (Rattus norvegicus) (UniProt Q4FZV0); experiment: Inhibition of rat epididymis beta-mannosidase assessed as p-nitrophenol release at 1000 uM after 30 mins by spectrophotometry
T2 sequence (whole entry): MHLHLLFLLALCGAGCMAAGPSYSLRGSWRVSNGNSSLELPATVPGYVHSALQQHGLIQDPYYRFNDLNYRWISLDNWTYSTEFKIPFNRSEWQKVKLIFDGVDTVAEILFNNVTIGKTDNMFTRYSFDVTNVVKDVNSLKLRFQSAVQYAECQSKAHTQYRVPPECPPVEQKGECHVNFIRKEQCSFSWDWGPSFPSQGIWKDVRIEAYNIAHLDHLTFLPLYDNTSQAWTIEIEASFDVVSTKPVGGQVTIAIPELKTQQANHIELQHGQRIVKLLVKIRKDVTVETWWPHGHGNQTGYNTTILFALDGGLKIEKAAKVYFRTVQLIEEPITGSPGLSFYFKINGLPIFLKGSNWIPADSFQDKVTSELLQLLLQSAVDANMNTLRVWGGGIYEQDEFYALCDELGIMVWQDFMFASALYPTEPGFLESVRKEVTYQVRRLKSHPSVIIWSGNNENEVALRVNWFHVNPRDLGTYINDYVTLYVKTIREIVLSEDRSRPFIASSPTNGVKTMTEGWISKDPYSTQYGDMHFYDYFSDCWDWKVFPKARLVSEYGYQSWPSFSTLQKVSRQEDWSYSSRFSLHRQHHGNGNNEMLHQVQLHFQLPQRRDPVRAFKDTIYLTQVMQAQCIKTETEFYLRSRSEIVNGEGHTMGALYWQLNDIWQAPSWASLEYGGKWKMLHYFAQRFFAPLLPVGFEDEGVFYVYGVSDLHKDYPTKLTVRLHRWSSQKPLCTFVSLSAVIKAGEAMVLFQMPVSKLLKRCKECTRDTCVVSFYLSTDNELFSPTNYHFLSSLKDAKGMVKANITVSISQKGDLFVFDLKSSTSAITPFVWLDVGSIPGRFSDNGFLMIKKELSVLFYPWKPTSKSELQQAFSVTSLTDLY
Method in brief: (§1)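 p-Nitrophenyl glycoside substrates: Penicillium decumbens α-L-rhamnosidase at pH 4.5, bovine epididymis α-L-fucosidase at pH 5.5, bovine liver β-galactosidase at pH 6.8. β-Mannosidase came from rat epididymal fluid purified from epididymis, with p-nitrophenyl-β-D-mannoside at pH 5.2. Enzyme, substrate and inhibitor were incubated 30 min at 37 °C. The reaction was stopped with 400 mM Na2CO3, and p-nitrophenol was read at 400 nm.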

[5] = biological target: T3, Tissue alpha-L-fucosidase (Bos taurus) (UniProt Q2KIM0); experiment: Inhibition of bovine epididymis alpha-L-fucosidase assessed as p-nitrophenol release at 1000 uM after 30 mins by spectrophotometry; method in brief: as §1
T3 sequence (whole entry): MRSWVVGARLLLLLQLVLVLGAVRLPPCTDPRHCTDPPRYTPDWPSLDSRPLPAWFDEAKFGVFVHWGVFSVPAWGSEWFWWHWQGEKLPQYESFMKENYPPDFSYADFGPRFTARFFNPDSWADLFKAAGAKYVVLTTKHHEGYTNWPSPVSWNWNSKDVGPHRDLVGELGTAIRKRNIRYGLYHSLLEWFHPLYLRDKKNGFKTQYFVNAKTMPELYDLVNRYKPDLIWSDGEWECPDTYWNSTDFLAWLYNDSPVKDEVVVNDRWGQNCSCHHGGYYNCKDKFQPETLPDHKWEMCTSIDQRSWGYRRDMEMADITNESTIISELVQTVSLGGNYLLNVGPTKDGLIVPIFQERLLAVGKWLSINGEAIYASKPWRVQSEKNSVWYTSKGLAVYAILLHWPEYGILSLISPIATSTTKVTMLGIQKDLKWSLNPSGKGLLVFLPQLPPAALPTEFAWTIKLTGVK

[6] = biological target: Oligo-1,6-glucosidase IMA1 (Saccharomyces cerevisiae S288c) (UniProt P53051); experiment: Inhibition of yeast alpha-glucosidase assessed as p-nitrophenol release at 1000 uM after 30 mins measured spectrometrically at 400 nm
[7] = biological target: Lysosomal alpha-glucosidase (Rattus norvegicus, UniProt Q6P7A9); experiment: Inhibition of rat liver lysosome alpha-glucosidase assessed as p-nitrophenol release after 30 mins measured spectrometrically at 400 nm
[8] = biological target: T4, Tissue alpha-L-fucosidase (Bos taurus, UniProt Q2KIM0); experiment: Inhibition of bovine epididymis alpha-L-fucosidase assessed as p-nitrophenol release after 30 mins by spectrophotometry
T4 sequence (Q2KIM0 whole entry): T3 sequence (whole entry)
Method in brief: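 Enzyme from bovine epididymis, run at pH 5.5 with the appropriate p-nitrophenyl glycoside substrate. Enzyme, substrate and inhibitor incubated together 30 min at 37 °C. Reaction stopped by adding 400 mM Na2CO3; p-nitrophenol measured spectrometrically at 400 nm.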

[9] = biological target: T5, Beta-galactosidase (Bos taurus) (UniProt Q58D55); experiment: Inhibition of bovine liver beta-galactosidase assessed as p-nitrophenol release at 1000 uM after 30 mins by spectrophotometry; method in brief: as §1
T5 sequence (whole entry): T1 sequence (Q58D55 whole entry)

[10] = tested on: Penicillium decumbens; experiment: Inhibition of Penicillium decumbens alpha-L-rhamnosidase assessed as p-nitrophenol release at 1000 uM by spectrophotometry; method in brief: as §1
[11] = Inhibition of rat intestinal amyloglucosidase
[12] = tested on: Oryza sativa; experiment: Inhibition of rice alpha-glucosidase assessed as D-glucose release at 1000 uM after 10 mins by Glucose B-test
Method in brief: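 Rice α-glucosidase was assayed with maltose as substrate at the enzyme's optimum pH. Incubation with inhibitor was 10 min at 37 °C. Released D-glucose was determined colorimetrically by Glucose B-test.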

[13] = biological target: Oligo-1,6-glucosidase IMA1 (Saccharomyces cerevisiae S288c) (UniProt P53051); experiment: Inhibition of yeast alpha-glucosidase assessed as D-glucose release at 1000 uM after 30 mins by Glucose B-test
[14] = biological target: Lysosomal alpha-glucosidase (Rattus norvegicus) (UniProt Q6P7A9); experiment: Inhibition of rat intestinal maltase assessed as D-glucose release at 1000 uM after 30 mins by Glucose B-test
Method in brief: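 Brush border membranes from rat small intestine served as the enzyme source, with maltose substrate at pH 5.8. Incubation with inhibitor was 30 min at 37 °C. Released D-glucose was measured colorimetrically by Glucose B-test.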

[15] = biological target: Lysosomal alpha-glucosidase (Rattus norvegicus) (UniProt Q6P7A9); experiment: Inhibition of rat liver lysosome alpha-glucosidase assessed as D-glucose release at 1000 uM after 30 mins by Glucose B-test
[16] = biological target: Lactase/phlorizin hydrolase (Rattus norvegicus, UniProt Q02401); experiment: Inhibition of rat intestinal lactase assessed as p-nitrophenol release after 30 mins by spectrophotometry
Chain of Lactase/phlorizin hydrolase (Q02401 868-1928 limits assumed): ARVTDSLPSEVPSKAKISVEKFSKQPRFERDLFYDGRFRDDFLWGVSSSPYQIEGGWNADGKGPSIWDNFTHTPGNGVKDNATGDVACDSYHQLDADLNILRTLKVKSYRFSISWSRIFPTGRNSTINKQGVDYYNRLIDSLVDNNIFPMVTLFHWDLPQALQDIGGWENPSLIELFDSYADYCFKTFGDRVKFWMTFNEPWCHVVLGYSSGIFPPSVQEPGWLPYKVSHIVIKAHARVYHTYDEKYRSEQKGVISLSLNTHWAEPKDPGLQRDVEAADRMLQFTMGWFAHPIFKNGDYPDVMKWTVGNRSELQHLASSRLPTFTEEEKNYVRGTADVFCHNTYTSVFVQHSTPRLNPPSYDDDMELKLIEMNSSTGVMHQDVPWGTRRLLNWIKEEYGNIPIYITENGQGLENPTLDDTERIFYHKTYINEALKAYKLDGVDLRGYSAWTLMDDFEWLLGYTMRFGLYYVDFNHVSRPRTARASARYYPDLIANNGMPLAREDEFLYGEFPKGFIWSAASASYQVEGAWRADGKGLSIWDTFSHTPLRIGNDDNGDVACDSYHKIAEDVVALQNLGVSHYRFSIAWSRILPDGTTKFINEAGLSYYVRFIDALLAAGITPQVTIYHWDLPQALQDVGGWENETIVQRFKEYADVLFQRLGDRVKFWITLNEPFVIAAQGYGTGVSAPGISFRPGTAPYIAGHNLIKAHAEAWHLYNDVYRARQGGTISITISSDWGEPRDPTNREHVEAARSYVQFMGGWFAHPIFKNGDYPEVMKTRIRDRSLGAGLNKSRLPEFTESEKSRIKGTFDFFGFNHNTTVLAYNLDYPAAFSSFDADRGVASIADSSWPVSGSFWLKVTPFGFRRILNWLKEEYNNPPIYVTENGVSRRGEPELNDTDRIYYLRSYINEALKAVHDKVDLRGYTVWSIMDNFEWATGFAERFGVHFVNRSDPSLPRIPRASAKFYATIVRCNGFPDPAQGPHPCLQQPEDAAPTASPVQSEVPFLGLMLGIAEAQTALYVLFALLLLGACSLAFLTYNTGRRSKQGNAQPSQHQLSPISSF

Chain of Oligo-1,6-glucosidase IMA1 (Saccharomyces cerevisiae S288c) (P53051 whole entry): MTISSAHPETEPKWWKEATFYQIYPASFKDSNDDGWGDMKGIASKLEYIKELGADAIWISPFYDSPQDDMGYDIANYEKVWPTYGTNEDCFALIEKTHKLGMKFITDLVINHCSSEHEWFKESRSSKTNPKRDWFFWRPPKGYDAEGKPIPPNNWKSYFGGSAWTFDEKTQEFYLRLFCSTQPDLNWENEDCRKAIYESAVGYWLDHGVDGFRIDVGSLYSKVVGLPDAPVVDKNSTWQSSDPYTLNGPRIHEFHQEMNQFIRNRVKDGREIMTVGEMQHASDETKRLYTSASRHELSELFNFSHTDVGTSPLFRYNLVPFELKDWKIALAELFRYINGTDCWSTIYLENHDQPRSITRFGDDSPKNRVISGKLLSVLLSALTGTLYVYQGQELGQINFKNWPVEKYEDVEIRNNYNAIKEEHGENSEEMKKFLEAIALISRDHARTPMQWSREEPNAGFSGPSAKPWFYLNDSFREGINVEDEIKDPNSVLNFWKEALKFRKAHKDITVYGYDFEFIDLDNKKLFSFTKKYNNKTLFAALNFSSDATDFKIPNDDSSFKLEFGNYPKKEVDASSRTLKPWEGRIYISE
Chain of Lysosomal alpha-glucosidase (Rattus norvegicus) (Q6P7A9 whole entry): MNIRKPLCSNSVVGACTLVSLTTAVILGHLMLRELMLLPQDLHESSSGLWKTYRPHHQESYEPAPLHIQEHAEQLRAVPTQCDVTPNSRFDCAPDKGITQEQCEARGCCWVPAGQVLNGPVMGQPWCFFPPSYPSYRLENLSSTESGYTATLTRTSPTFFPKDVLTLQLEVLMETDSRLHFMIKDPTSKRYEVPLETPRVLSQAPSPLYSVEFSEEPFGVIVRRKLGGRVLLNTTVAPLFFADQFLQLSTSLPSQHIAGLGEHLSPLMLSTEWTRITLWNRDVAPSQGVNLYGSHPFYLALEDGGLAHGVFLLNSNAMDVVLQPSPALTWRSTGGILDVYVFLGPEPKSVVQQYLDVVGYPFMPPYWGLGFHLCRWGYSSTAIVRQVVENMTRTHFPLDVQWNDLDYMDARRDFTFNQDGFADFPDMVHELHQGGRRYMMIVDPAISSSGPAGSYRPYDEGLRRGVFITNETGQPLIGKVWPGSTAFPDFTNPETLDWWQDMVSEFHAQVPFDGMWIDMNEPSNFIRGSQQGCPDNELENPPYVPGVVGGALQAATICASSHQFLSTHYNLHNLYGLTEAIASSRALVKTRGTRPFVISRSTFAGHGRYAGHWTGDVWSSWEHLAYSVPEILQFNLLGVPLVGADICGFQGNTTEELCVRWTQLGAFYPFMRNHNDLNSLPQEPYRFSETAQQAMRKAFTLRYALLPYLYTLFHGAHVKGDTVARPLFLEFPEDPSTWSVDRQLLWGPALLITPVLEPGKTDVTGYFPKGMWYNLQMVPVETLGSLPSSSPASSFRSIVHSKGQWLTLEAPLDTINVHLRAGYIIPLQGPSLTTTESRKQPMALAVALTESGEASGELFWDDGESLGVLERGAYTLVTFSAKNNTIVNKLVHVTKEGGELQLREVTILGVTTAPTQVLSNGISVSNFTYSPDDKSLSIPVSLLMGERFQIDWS
Chain of Lysosomal alpha-glucosidase (Q6P7A9 whole entry): as above

IC50 [1] [µM]	IC50 [2] [µM]	IC50 [3] [µM]	inhibition [4] [%]	inhibition [5] [%]	inhibition [6] [%]	IC50 [7] [µM]	Structure (SMILES)	IC50 [8] [µM]	Activity [9]	Activity [5]	Activity [10]	IC50 [11] [µM]	Activity [12]	Activity [13]	Activity [14]	Activity [15]	IC50 [16] [µM]
8	260	94	< 50	< 50	< 50	19	C[C@H]1N[C@H](CO)[C@@H](O)[C@H](O)[C@H]1O	–	–	–	–	–	–	–	–	–	–
–	–	–	–	–	–	–	C[C@@H]1C[C@H](O)[C@@H]2[C@@H](O)[C@H](O)[C@@H](CO)N21 (relative stereo) [HYACINTHACINE B4]	23	inactive	inactive	inactive	89	inactive	inactive	inactive	inactive	–
–	–	–	–	–	–	–	C[C@@H]1C[C@@H](O)[C@@H]2[C@H](O)[C@H](O)[C@@H](CO)N21 [HYACINTHACINE B3]	–	inactive	inactive	inactive	51	inactive	inactive	inactive	inactive	18
